From ChEMBL document CHEMBL1127042, “Molecular size and flexibility as determinants of selectivity in the oxidation of N-methyl-4-phenyl-1,2,3,6-tetrahydropyridine analogs by monoamine oxidase A and B” (J Med Chem, 1993)
Where “and” joins values, the source holds several entries; their conditions need not be identical. Equal values may be shown once.

Experiments:
[1] = molecular target: Amine oxidase [flavin-containing] A (Homo sapiens) (UniProt P21397); experiment: Ratio between TN and Km against MAO A
[2] = molecular target: T1, Amine oxidase [flavin-containing] A (Homo sapiens, UniProt P21397); experiment: Turnover number against MAO A (umol of substrate/min per umol of enzyme).
T1 sequence (P21397 whole entry): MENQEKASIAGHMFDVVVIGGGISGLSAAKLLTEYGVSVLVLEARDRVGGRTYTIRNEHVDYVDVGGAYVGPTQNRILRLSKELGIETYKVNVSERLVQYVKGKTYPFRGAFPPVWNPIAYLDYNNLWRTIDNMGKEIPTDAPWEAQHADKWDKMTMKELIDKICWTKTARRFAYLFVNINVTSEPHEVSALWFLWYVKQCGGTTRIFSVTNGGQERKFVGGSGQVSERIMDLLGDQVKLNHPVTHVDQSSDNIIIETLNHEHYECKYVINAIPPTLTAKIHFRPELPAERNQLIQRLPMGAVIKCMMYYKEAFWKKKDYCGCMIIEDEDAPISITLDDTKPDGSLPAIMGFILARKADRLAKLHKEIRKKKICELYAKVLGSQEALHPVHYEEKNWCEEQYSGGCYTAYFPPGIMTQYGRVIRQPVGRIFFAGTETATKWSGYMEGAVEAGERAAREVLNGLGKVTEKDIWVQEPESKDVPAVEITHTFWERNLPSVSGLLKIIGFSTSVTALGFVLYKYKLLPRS
Summary of the method: (§1)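 Human liver MAO A expressed in yeast, purified. Initial oxidation rates measured polarographically (O2 uptake) at 30 °C in sodium phosphate buffer, pH 7.2, with 0.2% (w/v) Brij-35. Enzyme was added last to start the reaction, and its amount was set so rates were read within 60-120 s. Vmax came from double-reciprocal plots. TN was Vmax divided by flavin content. Flavin content was found from the optical density change on anaerobic reduction by kynuramine.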

[3] = molecular target: T2, Amine oxidase [flavin-containing] B (Bos taurus, UniProt P56560); experiment: Ratio of turnover number(TN)and Km for MAO B; conditions: cattle
T2 sequence (P56560 whole entry): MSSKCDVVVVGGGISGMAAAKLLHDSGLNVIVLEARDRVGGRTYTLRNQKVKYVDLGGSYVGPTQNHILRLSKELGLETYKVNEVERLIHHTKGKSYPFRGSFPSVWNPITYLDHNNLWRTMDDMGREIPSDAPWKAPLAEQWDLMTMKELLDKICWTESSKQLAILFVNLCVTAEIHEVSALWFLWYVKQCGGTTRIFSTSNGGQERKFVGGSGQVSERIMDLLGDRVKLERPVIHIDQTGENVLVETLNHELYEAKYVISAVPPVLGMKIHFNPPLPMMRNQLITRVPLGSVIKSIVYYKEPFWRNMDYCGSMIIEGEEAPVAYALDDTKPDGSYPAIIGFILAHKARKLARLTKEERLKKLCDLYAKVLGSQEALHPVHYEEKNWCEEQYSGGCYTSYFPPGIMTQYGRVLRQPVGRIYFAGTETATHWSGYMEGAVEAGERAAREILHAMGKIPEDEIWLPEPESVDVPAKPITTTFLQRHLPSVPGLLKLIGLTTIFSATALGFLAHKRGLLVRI
Summary of the method: (§2)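 Beef liver MAO B, purified. Initial oxidation rates measured polarographically at 30 °C in sodium phosphate buffer, pH 7.2, with 0.2% (w/v) Brij-35. The reaction was started by adding enzyme, dosed so rates were measurable within 60-120 s. Vmax came from double-reciprocal plots. Turnover number was Vmax per flavin content. Flavin content came from the optical density change on anaerobic reduction by benzylamine.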

[4] = molecular target: T2, Amine oxidase [flavin-containing] B; experiment: Turnover number against MAO B (umol of substrate/min per umol of enzyme).; conditions: cattle
Summary of the method: as §2

[5] = molecular target: T3, MAO A (amine oxidase [flavin-containing] A) (Homo sapiens, UniProt P21397); experiment: Michaelis-Menten constant against MAO A.
T3 sequence (P21397 whole entry): T1 sequence (P21397 whole entry)
Summary of the method: as §1

[6] = molecular target: T2, Amine oxidase [flavin-containing] B; experiment: Ratio between TN and Km against MAO B; conditions: cattle
Summary of the method: as §2

Compound	Ratio [1]	TN [2] [min⁻¹]	Ratio [3]	TN [4] [min⁻¹]	Ratio [6]	Km [5] [µM]
NCc1ccccc1 [BENZYLAMINE]	13	10	963	283	–	–
CN1CC=C(c2ccsc2)CC1	80 and 160	8.14	–	4.17	–	–
CN1CC=C(Cc2cccc3ccccc23)CC1	2592	443	105	89	–	–
CN1CC=C(c2ccccc2)CC1	143	20	523	204	–	140
CN1CC=C(CCc2cccc3ccccc23)CC1	3187	244	62	80	–	–
CN1CC=C(Cc2ccc3ccccc3c2)CC1	3344	121	326	274	–	–
CN1CC=C(c2cccs2)CC1	28	5.21	71	12	–	–
CN1CC=C(Cc2ccccc2)CC1	139	9.2	1250	193	–	–
CN1CC=C(c2cccc3ccccc23)CC1	1893	140	500	55	–	–
NCCC(=O)c1ccccc1N [KYNURAMINE]	860	146	–	165	1964	–
CN1CC=C(c2ccc3ccccc3c2)CC1	2216	10.2	101	73.5	–	–

Continued, in another order:

Ratio [1]	TN [2] [min⁻¹]	Ratio [3]	TN [4] [min⁻¹]	Ratio [6]	Compound	Km [5] [µM]
389	42	1059	51.9	–	CN1CC=C(CCc2cccs2)CC1	–
1120	137	1130	61	–	CN1CC=C(CCc2ccccc2)CC1	–
2225	95.9	76	79	–	CN1CC=C(CCc2ccc3ccccc3c2)CC1	–
228	29.7	890	50.7	–	CN1CC=C(CCc2ccsc2)CC1	–
175	8.4	3270	337	–	CN1CC=C(Cc2cccs2)CC1	–
98	13.3	785	153	–	CN1CC=C(Cc2ccsc2)CC1	–
